Test system: HFF
Experiment: Cytotoxic concentration against AD169 strain of human cytomegalovirus infected HFF cells of human (by neutral red uptake)
Assay type: functional
Details: not given

Row | Structure (SMILES) | CC50 [µM]
1 | Nc1nc2c(ncn2COC(CO)CO)c(=O)[nH]1 [GANCICLOVIR] | > 392

Test system: Vero
Experiment: Cytotoxic concentration required to inhibit herpes simplex virus 2 infected vero cells
Assay type: functional
Details: Chlorocebus sabaeus

Row | Structure (SMILES) | CC50 [µM]
2 | Nc1nc2c(ncn2COCCO)c(=O)[nH]1 [ACYCLOVIR] | > 200

Test system: Hepatitis B virus
Experiment: Effective concentration required to inhibit hepatitis B virus replication in 2.2.15 cells in DNA hybridization assay
Assay type: functional, organism-based
Details: HepG2 2.2.15
Procedure, shortened: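 HBV assayed in 2.2.15 cells by DNA hybridization. CC50 values are those from the EBV/H-1 cytotoxicity determination, run in CEM cells. Single experiments unless specified otherwise.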

Row | Structure (SMILES) | EC50 [µM]
3 | Nc1nc(O)c2ncn(/C=C3\CC34COP(=O)(O)OC4)c2n1 (stereo unspecified) | > 20

Test system: Daudi
Experiment: Cytotoxic concentration to inhibit replication in daudi cells
Assay type: functional
Details: Homo sapiens

Row | Structure (SMILES) | CC50 [µM]
4 | Nc1nc(O)c2ncn(/C=C3\CC34COP(=O)(O)OC4)c2n1 (stereo unspecified) | > 150
5 | Nc1nc2c(ncn2COCCO)c(=O)[nH]1 [ACYCLOVIR] | > 222

Test system: Human betaherpesvirus 5
Experiment: Effective concentration for antiviral activity against towne strain of human cytomegalovirus in plaque reduction assay
Assay type: functional, organism-based
Details: not given
Procedure, shortened: (§1)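 Human CMV (Towne and AD169 strains) grown in HFF cell culture; antiviral effect read by plaque reduction or by cytopathic effect (CPE) inhibition. Cytotoxicity measured in HFF cells. Single experiments unless specified otherwise.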

Row | Structure (SMILES) | EC50 [µM]
6 | Nc1nc(O)c2ncn(/C=C3\CC34COP(=O)(O)OC4)c2n1 (stereo unspecified) | > 100
7 | Nc1nc2c(ncn2COC(CO)CO)c(=O)[nH]1 [GANCICLOVIR] | 2.1

Test system: HFF
Experiment: Cytotoxic concentration against town strain of human cytomegalovirus infected HFF cells of human (visual cytotoxicity)
Assay type: functional
Details: not given
Procedure, shortened: as §1

Row | Structure (SMILES) | CC50 [µM]
8 | Nc1nc2c(ncn2COC(CO)CO)c(=O)[nH]1 [GANCICLOVIR] | > 100

Test system: Human gammaherpesvirus 4
Experiment: Effective concentration required to inhibit Epstein-barr virus replication in daudi cells in viral capsid immunofluorescence ELISA
Assay type: functional, organism-based
Details: human gammaherpesvirus 4, Daudi

Row | Structure (SMILES) | EC50 [µM]
9 | Nc1nc(O)c2ncn(/C=C3\CC34COP(=O)(O)OC4)c2n1 (stereo unspecified) | > 150
10 | Nc1nc2c(ncn2COCCO)c(=O)[nH]1 [ACYCLOVIR] | 1.1

Test system: Human alphaherpesvirus 2
Experiment: Effective concentration required to inhibit herpes simplex virus 2 in HFF cells in cytopathic effect (CPE) assay
Assay type: functional, organism-based
Details: Human alphaherpesvirus 2, HFF
Procedure, shortened: (§2)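 HSV-1 and HSV-2 assayed in HFF cells by cytopathic effect (CPE) inhibition and by plaque reduction. Cytotoxicity measured in HFF cells. Single experiments unless specified otherwise.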

Row | Structure (SMILES) | EC50 [µM]
11 | Nc1nc(O)c2ncn(/C=C3\CC34COP(=O)(O)OC4)c2n1 (stereo unspecified) | > 299
12 | Nc1nc2c(ncn2COCCO)c(=O)[nH]1 [ACYCLOVIR] | 6.7

Test system: MEF
Experiment: Cytotoxic concentration against murine cytomegalovirus infected MEF cells
Assay type: functional
Details: Mus musculus

Row | Structure (SMILES) | CC50 [µM]
13 | Nc1nc2c(ncn2COC(CO)CO)c(=O)[nH]1 [GANCICLOVIR] | > 392

Test system: Human betaherpesvirus 5
Experiment: Effective concentration for antiviral activity against AD169 strain of human cytomegalovirus in plaque reduction assay
Assay type: functional, organism-based
Details: not given
Procedure, shortened: as §1

Row | Structure (SMILES) | EC50 [µM]
14 | Nc1nc(O)c2ncn(/C=C3\CC34COP(=O)(O)OC4)c2n1 (stereo unspecified) | > 299
15 | Nc1nc2c(ncn2COC(CO)CO)c(=O)[nH]1 [GANCICLOVIR] | 1.6

Test system: Human alphaherpesvirus 1
Experiment: Effective concentration required to inhibit herpes simplex virus 1 in BSC-1 cells in ELISA
Assay type: functional, organism-based
Details: Human alphaherpesvirus 1, BSC-1
Procedure, shortened: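 HSV-1 assayed in BSC-1 cells with ELISA read-out; cytotoxicity in these assays determined in KB cells. Single experiments unless specified otherwise.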

Row | Structure (SMILES) | EC50 [µM]
16 | Nc1nc(O)c2ncn(/C=C3\CC34COP(=O)(O)OC4)c2n1 (stereo unspecified) | > 100
17 | Nc1nc2c(ncn2COCCO)c(=O)[nH]1 [ACYCLOVIR] | 1.5

Test system: not listed separately
Experiment: Effective concentration required to inhibit varicella zoster virus replication in HFF cells
Assay type: functional, cell-based
Details: Human alphaherpesvirus 3, HFF
Procedure, shortened: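 VZV assayed in HFF cells by cytopathic effect (CPE) inhibition or by plaque reduction. Single experiments unless specified otherwise.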

Row | Structure (SMILES) | EC50 [µM]
18 | Nc1nc(O)c2ncn(/C=C3\CC34COP(=O)(O)OC4)c2n1 (stereo unspecified) | > 299
19 | Nc1nc2c(ncn2COCCO)c(=O)[nH]1 [ACYCLOVIR] | 1.6

Test system: Human alphaherpesvirus 1
Experiment: Effective concentration required to inhibit herpes simplex virus 1 in HFF cells in cytopathic effect (CPE) assay
Assay type: functional, organism-based
Details: Human alphaherpesvirus 1, HFF
Procedure, shortened: as §2

Row | Structure (SMILES) | EC50 [µM]
20 | Nc1nc(O)c2ncn(/C=C3\CC34COP(=O)(O)OC4)c2n1 (stereo unspecified) | > 299
21 | Nc1nc2c(ncn2COCCO)c(=O)[nH]1 [ACYCLOVIR] | 0.9

Test system: KB (Homo sapiens)
Experiment: Cytotoxic concentration required to inhibit KB cells
Details: not given

Row | Structure (SMILES) | CC50 [µM]
22 | Nc1nc(O)c2ncn(/C=C3\CC34COP(=O)(O)OC4)c2n1 (stereo unspecified) | > 100
23 | Nc1nc2c(ncn2COCCO)c(=O)[nH]1 [ACYCLOVIR] | > 100

Test system: HFF
Experiment: Cytotoxic concentration to inhibit Herpes simplex virus 2 infected HFF cells
Assay type: functional
Details: Homo sapiens
Procedure, shortened: as §2

Row | Structure (SMILES) | CC50 [µM]
24 | Nc1nc2c(ncn2COCCO)c(=O)[nH]1 [ACYCLOVIR] | > 444

Test system: HFF
Experiment: Cytotoxic concentration against towne strain of human cytomegalovirus infected HFF cells of human (visual cytotoxicity)
Assay type: functional
Details: not given
Procedure, shortened: as §1

Row | Structure (SMILES) | CC50 [µM]
25 | Nc1nc(O)c2ncn(/C=C3\CC34COP(=O)(O)OC4)c2n1 (stereo unspecified) | > 100

Test system: Human alphaherpesvirus 2
Experiment: Effective concentration required to inhibit herpes simplex virus 2 in vero cells in plaque reduction assay
Assay type: functional, organism-based
Details: Human alphaherpesvirus 2, Vero
Procedure, shortened: (§3)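 HSV-1 and HSV-2 assayed in Vero cells by plaque reduction. Single experiments unless specified otherwise.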

Row | Structure (SMILES) | EC50 [µM]
26 | Nc1nc(O)c2ncn(/C=C3\CC34COP(=O)(O)OC4)c2n1 (stereo unspecified) | 50
27 | Nc1nc2c(ncn2COCCO)c(=O)[nH]1 [ACYCLOVIR] | 32.3

Test system: HFF
Experiment: Cytotoxic concentration to inhibit Herpes simplex virus 1 infected HFF cells
Assay type: functional
Details: Homo sapiens
Procedure, shortened: as §2

Row | Structure (SMILES) | CC50 [µM]
28 | Nc1nc2c(ncn2COCCO)c(=O)[nH]1 [ACYCLOVIR] | > 444

Test system: HFF
Experiment: Cytotoxic concentration to inhibit replication in HFF cells in cytopathic effect inhibition assay
Assay type: functional
Details: Homo sapiens
Procedure, shortened: as §1

Row | Structure (SMILES) | CC50 [µM]
29 | Nc1nc2c(ncn2COCCO)c(=O)[nH]1 [ACYCLOVIR] | > 444

Test system: not listed separately
Experiment: Cytotoxic concentration to inhibit replication in H-1 cells (in CEM cells)
Assay type: functional
Details: Homo sapiens, CCRF-CEM
Procedure, shortened: (§4)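 EBV assayed in H-1 cells by DNA hybridization. Cytotoxicity determined separately in CEM cells. Single experiments unless specified otherwise.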

Row | Structure (SMILES) | CC50 [µM]
30 | Nc1nc(O)c2ncn(/C=C3\CC34COP(=O)(O)OC4)c2n1 (stereo unspecified) | > 100

Test system: Vero
Experiment: Cytotoxic concentration required to inhibit herpes simplex virus 1 infected vero cells
Assay type: functional
Details: Chlorocebus sabaeus

Row | Structure (SMILES) | CC50 [µM]
31 | Nc1nc2c(ncn2COCCO)c(=O)[nH]1 [ACYCLOVIR] | > 200

Test system: HFF
Experiment: Cytotoxic concentration against AD169 strain of human cytomegalovirus infected HFF cells of human (by cytopathic effect inhibition assay)
Assay type: functional
Details: not given
Procedure, shortened: as §1

Row | Structure (SMILES) | CC50 [µM]
32 | Nc1nc(O)c2ncn(/C=C3\CC34COP(=O)(O)OC4)c2n1 (stereo unspecified) | > 299

Test system: Human gammaherpesvirus 4
Experiment: Effective concentration required to inhibit Epstein-barr virus replication in H-1 cells in DNA hybridization assay
Assay type: functional, organism-based
Details: human gammaherpesvirus 4, H-1
Procedure, shortened: as §4

Row | Structure (SMILES) | EC50 [µM]
33 | Nc1nc(O)c2ncn(/C=C3\CC34COP(=O)(O)OC4)c2n1 (stereo unspecified) | > 20
34 | Nc1nc2c(ncn2COC(CO)CO)c(=O)[nH]1 [GANCICLOVIR] | 5

Test system: Human alphaherpesvirus 1
Experiment: Effective concentration required to inhibit herpes simplex virus 1 in vero cells in plaque reduction assay
Assay type: functional, organism-based
Details: Human alphaherpesvirus 1, Vero
Procedure, shortened: as §3

Row | Structure (SMILES) | EC50 [µM]
35 | Nc1nc(O)c2ncn(/C=C3\CC34COP(=O)(O)OC4)c2n1 (stereo unspecified) | > 50
36 | Nc1nc2c(ncn2COCCO)c(=O)[nH]1 [ACYCLOVIR] | 13.5

From ChEMBL document CHEMBL1139499, “Nucleotides and pronucleotides of 2,2-bis(hydroxymethyl)methylenecyclopropane analogues of purine nucleosides: synthesis and antiviral activity” (J Med Chem, 2005)
